In brackets after ≈: the same amount, converted by molar mass.
Key:
CHO-K1 = test: Cytotoxicity against CHOK1 cells assessed as reduction in cell viability incubated for 48 hrs by MTT assay; format: cell-based; conditions: Cricetulus griseus, CHO-K1, 48 h
Method in brief: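 CHO-K1 cells seeded at 10^5 cells/well 24 h before exposure, medium then replaced with fresh medium containing compound; 48 h at 37 °C, 5% CO2, MTT added at 44 h for 4 h, formazan dissolved in DMSO, OD read at 540 nm. Triplicates; DMSO stocks 2 mg/mL, poorly soluble samples as suspensions; emetine reference; IC50 from non-linear dose-response fit.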

[1] = tested on: Mycobacterium tuberculosis; test: Antimycobacterial activity against Mycobacterium tuberculosis H37RvMA ATCC 27294 cultured in non protein-based Middlebrook 7H9 medium supplemented with glucose-casitone-tyloxapol assessed as inhibition of bacterial growth incubated for 7 days in by alamar blue staining based assay; format: functional; conditions: H37RvMA ATCC 27294, 168 h
Method in brief: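 Medium is 7H9 with 0.03% Casitone, 0.4% glucose and 0.05% Tyloxapol. H37RvMa is grown to OD600 0.6–0.7 and diluted 1:500. Duplicate two-fold dilutions over 10 wells come from 10 mM DMSO stocks. Incubation at 37 °C, 5% CO2. AlamarBlue added on day 7. The MIC90 is the lowest concentration with no visible growth on day 8, or is read by fluorescence.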

[2] = tested on: Mycobacterium tuberculosis; test: Antimycobacterial activity against Mycobacterium tuberculosis H37RvMA ATCC 27294 cultured in protein-based Middlebrook 7H9 medium supplemented with glucose, albumin-dextrose-catalase and Tween 80 assessed as inhibition of bacterial growth incubated for 7 days in by alamar blue staining based assay; format: functional; conditions: H37RvMA ATCC 27294, 168 h
Method in brief: (§1)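 Broth microdilution MIC90 assay against H37RvMa (ATCC 27294). Culture grown to OD600 0.6–0.7, diluted 1:500. Compounds come from 10 mM DMSO stocks and are run as duplicate two-fold dilutions over 10 wells. Plates incubated at 37 °C, 5% CO2, humidified. AlamarBlue added on day 7 and incubated 24 h more, then read on day 8, visually (blue = no growth) or by fluorescence (excitation 540 nm).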

[3] = Protein binding in human serum; format: ADME, cell-free; conditions: read-out: PB
[4] = tested on: Mycobacterium tuberculosis; test: Antimycobacterial activity against Mycobacterium tuberculosis; format: functional; method in brief: as §1

| SMILES | IC50 (CHO-K1) [µM] | MIC90 [1] [µM] | MIC90 [2] [µM] | fraction unbound [3] | MIC90 [4] [µM] |
| --- | --- | --- | --- | --- | --- |
| CC(=O)O[C@H]1C[C@@]2(C)[C@@H](C[C@@H](O)[C@H]3[C@@]4(C)CC[C@@H](O)[C@@H](C)[C@@H]4CC[C@@]32C)/C1=C(\CCC=C(C)C)C(=O)NC(C)c1cnccn1 (mixture of isomers) | > 50 | 17.5 | 62.5 |  |  |
| CC(=O)O[C@H]1C[C@@]2(C)[C@@H](C[C@@H](O)[C@H]3[C@@]4(C)CC[C@@H](O)[C@@H](C)[C@@H]4CC[C@@]32C)/C1=C(\CCC=C(C)C)C(=O)NC(C)c1ccc(C)cc1 (mixture of isomers) | 47.9 | 2.91 | > 125 |  |  |
| CC(=O)O[C@H]1C[C@@]2(C)[C@@H](C[C@@H](O)[C@H]3[C@@]4(C)CC[C@@H](O)[C@@H](C)[C@@H]4CC[C@@]32C)/C1=C(\CCC=C(C)C)C(=O)Nc1ccc(F)cc1 | 39.9 | 125 (≈ 76.2 µg/mL) | 125 (≈ 76.2 µg/mL) |  |  |
| CC(=O)O[C@H]1C[C@@]2(C)[C@@H](C[C@@H](O)[C@H]3[C@@]4(C)CC[C@@H](O)[C@@H](C)[C@@H]4CC[C@@]32C)/C1=C(\CCC=C(C)C)C(=O)N[C@@H](C)C1CCCCC1 | 44.7 | 4.5 (≈ 2.82 µg/mL) | > 125 |  |  |
| CC(=O)O[C@H]1C[C@@]2(C)[C@@H](C[C@@H](O)[C@H]3[C@@]4(C)CC[C@@H](O)[C@@H](C)[C@@H]4CC[C@@]32C)/C1=C(\CCC=C(C)C)C(=O)NC(C)c1ccc(F)cc1 (mixture of isomers) | 45.3 | 19.8 | > 125 |  |  |
| CC(=O)O[C@H]1C[C@@]2(C)[C@@H](C[C@@H](O)[C@H]3[C@@]4(C)CC[C@@H](O)[C@@H](C)[C@@H]4CC[C@@]32C)/C1=C(\CCC=C(C)C)C(=O)N[C@H](C)c1ccc(F)cc1 | 8.24 | > 125 | > 125 |  |  |
| CC(=O)O[C@H]1C[C@@]2(C)[C@@H](C[C@@H](O)[C@H]3[C@@]4(C)CC[C@@H](O)[C@@H](C)[C@@H]4CC[C@@]32C)/C1=C(\CCC=C(C)C)C(=O)NCc1ccc(O)cc1 | > 50 | 125 (≈ 77.7 µg/mL) | 125 (≈ 77.7 µg/mL) |  |  |
| CC(=O)O[C@H]1C[C@@]2(C)[C@@H](C[C@@H](O)[C@H]3[C@@]4(C)CC[C@@H](O)[C@@H](C)[C@@H]4CC[C@@]32C)/C1=C(\CCC=C(C)C)C(=O)NCc1ccc(S(N)(=O)=O)cc1 | 30.2 | 2.71 (≈ 1.86 µg/mL) | 62.3 (≈ 42.7 µg/mL) |  |  |
| CC[C@H]1CN2CCc3cc(OC)c(OC)cc3[C@@H]2C[C@@H]1C[C@H]1NCCc2cc(OC)c(OC)cc21 [EMETINE] | 0.02 |  |  |  |  |
| CC(=O)O[C@H]1C[C@@]2(C)[C@@H](C[C@@H](O)[C@H]3[C@@]4(C)CC[C@@H](O)[C@@H](C)[C@@H]4CC[C@@]32C)/C1=C(\CCC=C(C)C)C(=O)N[C@@H](C)c1ccccc1Cl | 45.1 | 9.8 (≈ 6.41 µg/mL) | 41.5 (≈ 27.2 µg/mL) |  |  |
| CC(=O)O[C@H]1C[C@@]2(C)[C@@H](C[C@@H](O)[C@H]3[C@@]4(C)CC[C@@H](O)[C@@H](C)[C@@H]4CC[C@@]32C)/C1=C(\CCC=C(C)C)C(=O)N[C@@H](C)c1ccccc1 | 46 | 8.9 (≈ 5.52 µg/mL) | > 125 |  |  |
| CC(=O)O[C@H]1C[C@@]2(C)[C@@H](C[C@@H](O)[C@H]3[C@@]4(C)CC[C@@H](O)[C@@H](C)[C@@H]4CC[C@@]32C)/C1=C(\CCC=C(C)C)C(=O)N[C@@H](C(N)=O)c1ccccc1 | > 50 | 9.1 (≈ 5.9 µg/mL) | 15.7 (≈ 10.2 µg/mL) |  |  |
| CO[C@H]1/C=C/O[C@@]2(C)Oc3c(C)c(O)c4c(O)c(c(/C=N/N5CCN(C)CC5)c(O)c4c3C2=O)NC(=O)/C(C)=C\C=C\[C@H](C)[C@H](O)[C@@H](C)[C@@H](O)[C@@H](C)[C@H](OC(C)=O)[C@@H]1C [RIFAMPIN] |  | 0.02 (≈ 0.0165 µg/mL) | 0.009 (≈ 0.00741 µg/mL) |  |  |
| CC(=O)O[C@H]1C[C@@]2(C)[C@@H](C[C@@H](O)[C@H]3[C@@]4(C)CC[C@@H](O)[C@@H](C)[C@@H]4CC[C@@]32C)/C1=C(\CCC=C(C)C)C(=O)N[C@H](C)c1ccccc1Cl | 18.2 | 10.1 (≈ 6.61 µg/mL) | > 125 |  |  |
| CC(=O)O[C@H]1C[C@@]2(C)[C@@H](C[C@@H](O)[C@H]3[C@@]4(C)CC[C@@H](O)[C@@H](C)[C@@H]4CC[C@@]32C)/C1=C(\CCC=C(C)C)C(=O)N[C@@H](C)c1ccc(F)cc1 | 47.4 | 7.59 (≈ 4.84 µg/mL) | > 125 |  |  |
| CC(=O)O[C@H]1C[C@@]2(C)[C@@H](C[C@@H](O)[C@H]3[C@@]4(C)CC[C@@H](O)[C@@H](C)[C@@H]4CC[C@@]32C)/C1=C(\CCC=C(C)C)C(=O)Nc1ccc(C)cc1 | > 50 | > 125 | 125 (≈ 75.7 µg/mL) |  |  |

| SMILES | IC50 (CHO-K1) [µM] | MIC90 [1] [µM] | MIC90 [2] [µM] | fraction unbound [3] | MIC90 [4] [µM] |
| --- | --- | --- | --- | --- | --- |
| COc1cccc(NC(=O)/C(CCC=C(C)C)=C2\[C@@H](OC(C)=O)C[C@@]3(C)[C@H]2C[C@@H](O)[C@H]2[C@@]4(C)CC[C@@H](O)[C@@H](C)[C@@H]4CC[C@@]23C)c1 | 42.7 | > 125 | > 125 |  |  |
| CC(=O)O[C@H]1C[C@@]2(C)[C@@H](C[C@@H](O)[C@H]3[C@@]4(C)CC[C@@H](O)[C@@H](C)[C@@H]4CC[C@@]32C)/C1=C(\CCC=C(C)C)C(=O)NC1(c2ccccc2)CC1 | 36.8 | 13.9 (≈ 8.78 µg/mL) | > 125 |  |  |
| CC(=O)O[C@H]1C[C@@]2(C)[C@@H](C[C@@H](O)[C@H]3[C@@]4(C)CC[C@@H](O)[C@@H](C)[C@@H]4CC[C@@]32C)/C1=C(\CCC=C(C)C)C(=O)Nc1ccc(O)cc1 | 45.4 | 6.9 (≈ 4.19 µg/mL) | > 125 |  |  |
| CC(=O)O[C@H]1C[C@@]2(C)[C@@H](C[C@@H](O)[C@H]3[C@@]4(C)CC[C@@H](O)[C@@H](C)[C@@H]4CC[C@@]32C)/C1=C(\CCC=C(C)C)C(=O)NC(C)c1cccnc1 (mixture of isomers) | > 50 | 17.9 | > 125 |  |  |
| CC(=O)O[C@H]1C[C@@]2(C)[C@@H](C[C@@H](O)[C@H]3[C@@]4(C)CC[C@@H](O)[C@@H](C)[C@@H]4CC[C@@]32C)/C1=C(\CCC=C(C)C)C(=O)NC(C)c1ccncc1 (mixture of isomers) | > 50 | 13 | 125 |  |  |
| COc1ccccc1NC(=O)/C(CCC=C(C)C)=C1\[C@@H](OC(C)=O)C[C@@]2(C)[C@H]1C[C@@H](O)[C@H]1[C@@]3(C)CC[C@@H](O)[C@@H](C)[C@@H]3CC[C@@]12C | 46.1 | 6.2 (≈ 3.86 µg/mL) | 43.2 (≈ 26.9 µg/mL) |  |  |
| CC(=O)O[C@H]1C[C@@]2(C)[C@@H](C[C@@H](O)[C@H]3[C@@]4(C)CC[C@@H](O)[C@@H](C)[C@@H]4CC[C@@]32C)/C1=C(\CCC=C(C)C)C(=O)NCc1ccc(C)cc1 | > 50 | > 125 | 125 (≈ 77.5 µg/mL) |  |  |
| CC(=O)O[C@H]1C[C@@]2(C)[C@@H](C[C@@H](O)[C@H]3[C@@]4(C)CC[C@@H](O)[C@@H](C)[C@@H]4CC[C@@]32C)/C1=C(\CCC=C(C)C)C(=O)NCc1ccccc1 | 44.1 | > 125 | 125 (≈ 75.7 µg/mL) |  |  |
| CC(=O)O[C@H]1C[C@@]2(C)[C@@H](C[C@@H](O)[C@H]3[C@@]4(C)CC[C@@H](O)[C@@H](C)[C@@H]4CC[C@@]32C)/C1=C(\CCC=C(C)C)C(=O)N[C@H](C)c1ccccc1 | 47.6 | 11 (≈ 6.82 µg/mL) | > 125 |  |  |
| CC(=O)O[C@H]1C[C@@]2(C)[C@@H](C[C@@H](O)[C@H]3[C@@]4(C)CC[C@@H](O)[C@@H](C)[C@@H]4CC[C@@]32C)/C1=C(\CCC=C(C)C)C(=O)O [FUSIDIC ACID] |  | 0.24 (≈ 0.124 µg/mL) | 9.25 (≈ 4.78 µg/mL) | 0.03 to 0.05 | 31 (≈ 16 µg/mL) |
| CC(=O)O[C@H]1C[C@@]2(C)[C@@H](C[C@@H](O)[C@H]3[C@@]4(C)CC[C@@H](O)[C@@H](C)[C@@H]4CC[C@@]32C)/C1=C(\CCC=C(C)C)C(=O)N[C@H](C)C1CCCCC1 | > 50 | 7.45 (≈ 4.66 µg/mL) | > 125 |  |  |
| COC(=O)[C@H](NC(=O)/C(CCC=C(C)C)=C1\[C@@H](OC(C)=O)C[C@@]2(C)[C@H]1C[C@@H](O)[C@H]1[C@@]3(C)CC[C@@H](O)[C@@H](C)[C@@H]3CC[C@@]12C)c1ccccc1 | 42.9 | 7.1 (≈ 4.71 µg/mL) | 38.8 (≈ 25.8 µg/mL) |  |  |
| CC(=O)O[C@H]1C[C@@]2(C)[C@@H](C[C@@H](O)[C@H]3[C@@]4(C)CC[C@@H](O)[C@@H](C)[C@@H]4CC[C@@]32C)/C1=C(\CCC=C(C)C)C(=O)NCc1ccc(F)cc1 | 40.2 | > 125 | 125 (≈ 78 µg/mL) |  |  |
| COc1ccc(NC(=O)/C(CCC=C(C)C)=C2\[C@@H](OC(C)=O)C[C@@]3(C)[C@H]2C[C@@H](O)[C@H]2[C@@]4(C)CC[C@@H](O)[C@@H](C)[C@@H]4CC[C@@]23C)cc1 | 47.1 | > 125 | > 125 |  |  |
| CC(=O)O[C@H]1C[C@@]2(C)[C@@H](C[C@@H](O)[C@H]3[C@@]4(C)CC[C@@H](O)[C@@H](C)[C@@H]4CC[C@@]32C)/C1=C(\CCC=C(C)C)C(=O)NC(C)c1ccc(Cl)c(Cl)c1 (mixture of isomers) | > 50 | 7.2 | 32.3 |  |  |
